From PubChem BioAssay
OX1R antag-1: antagonists of human orexin 1 receptor (OX1R) | O43613 | OX1R-expressing cells, FRET antagonist read-out | inhibition, % at 6.6 µM | 330,000 tested, 1.8% active | AID 485270; in the data active means inhibition mostly above about 38%, no sharp cut-off; inactive means mostly below about 40%;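 further: 0% = agonist challenge alone and 100% = reference antagonist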
Target sequence (O43613 whole entry, looked up): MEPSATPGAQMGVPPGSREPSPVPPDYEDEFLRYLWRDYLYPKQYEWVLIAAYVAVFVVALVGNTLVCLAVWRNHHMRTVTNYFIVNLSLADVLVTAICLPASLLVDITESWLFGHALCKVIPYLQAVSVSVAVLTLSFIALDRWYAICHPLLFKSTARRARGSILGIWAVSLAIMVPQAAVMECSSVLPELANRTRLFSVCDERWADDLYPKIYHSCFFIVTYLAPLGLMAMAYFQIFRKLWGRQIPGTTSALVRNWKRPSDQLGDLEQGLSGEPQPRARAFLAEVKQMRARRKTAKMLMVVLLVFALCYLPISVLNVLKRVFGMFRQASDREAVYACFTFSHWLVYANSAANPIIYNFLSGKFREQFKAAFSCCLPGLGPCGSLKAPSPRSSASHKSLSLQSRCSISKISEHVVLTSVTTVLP
OX1R antag-2: blocks the human orexin 1 receptor | O43613 | CHO/OX1R cells, Fluo-8 calcium fluorescence, orexin A | inhibition, % at 5 µM | 330,000 tested, 0.43% active;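 active means inhibition above its plate's threshold, mean inhibition of all tested compounds on the plate plus 3 SD, cut at about 37% in these data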;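 further: 0% = orexin A challenge wells and 100% = SB-334867-A antagonist wells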
GPR7 antagonist: antagonists of human GPR7 (neuropeptides B/W receptor 1); P48145; GPR7-expressing cells, fluorescence antagonist assay; inhibition, % at 4.4 µM; 290,000 tested, 1.1% active; AID 1861; in the data active means inhibition above about 16%, passing the limit was not always enough;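 further: cells stimulated with the agonist NPW; 0% = agonist with vehicle and 100% = vehicle without agonist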
CHO parental Ca: counter-screen: ATP calcium response change in parental CHO cells. parental CHO-K1, ATP-induced calcium, Fluo-8 fluorescence. inhibition, % at 5.6 µM. 330,000 tested, 0.63% active. AID 463079;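 active means inhibition above that plate's mean sample inhibition plus 3 SD, cut at about 26% in these data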;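 further: 0% = ATP-challenged DMSO wells and 100% = DMSO wells without ATP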
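material = parental CHO cells | also added = ATP as calcium-mobilizing challenge | dosing = single point at 5.6 µM | detection = intracellular calcium via Fluo-8 no-wash fluorescent dye | read-out = % inhibition | benchmarks = low control ATP plus DMSO, high control DMSO only | repeats = one well per compound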
TAAR1 antag: human TAAR1 antagonism | 360,000 tested, 1.5% active | Q96RJ0 | CHO RD-HGA16 TAAR1, Fluo-8 calcium fluorescence, antagonist | inhibition, % at 3 µM;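 active means inhibition above a per-plate cutoff, the mean inhibition of test compounds on that plate plus 3 SD, cut at about 49% in these data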;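 further: 0% = DMSO plus EC80 beta-PEA response and 100% = DMSO alone without agonist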
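test system = CHO RD-HGA16 cells bearing hTAAR1 | replication = singlicate | controls = DMSO-only wells and EC80 β-PEA-stimulated wells | reagent = EC80 β-phenethylamine stimulus | read-out basis = percent inhibition of PEA-evoked calcium signal, max/basal emission ratio | schedule = seeding 17-24 h prior, 75-min 37 °C, 30-min RT dye loading | signal = kinetic Fluo-8 calcium fluorescence measurement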
TAAR1 ag: human TAAR1 agonism; CHO RD-HGA16 TAAR1, Fluo-8 calcium fluorescence; vehicle wells 0%, saturating PEA agonist 100%; AID 624467; 360,000 tested, 0.99% active; Q96RJ0; activation, % at 3 µM;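 active means activation above the mean activation of all test compounds in the run plus 3 SD, cut at about 38% in these data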
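Repeats: no replicates (n 1) | Material: CHO-derived RD-HGA16 cells with stable Gα16 and human TAAR1 | Technique: Kinetic Fluo-8 calcium fluorescence | Schedule: 17-24 h seeding, 75 min 37 °C dye, 30 min RT | Evaluation: % activation from peak over basal fluorescence ratio, DMSO-to-PEA scaled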
Starred values were filed as active, the others as inactive; x = not tested or not shown. Most compounds without a hit are left out; they make up all but 4.6% or so of the library.

SMILES	OX1R antag-1	OX1R antag-2	GPR7 antagonist	CHO parental Ca	TAAR1 antag	TAAR1 ag
Cc1ccc(Nc2nc(NCCO)c3ccccc3n2)cc1C	-4	-23	-7	-12	-11	39*
COc1cc(CCc2ccccc2)c(C(=O)O)c(O)c1CC=C(C)C	x	x	x	x	26	-3
CCn1c2ccccc2c2cc(NC(=O)c3cccc([N+](=O)[O-])c3)ccc21	76*	17	x	-6	-10	1
C=CCn1c(SCC(=O)Nc2ccc3c(c2)OCO3)nnc1-c1cc(Br)ccc1O	65*	-15	-15	-23	17	10
Cc1cc(/C=N/n2cnnc2)c(C)n1-c1ccc(OCc2ccccc2F)cc1	23	20	9	56*	29	14
CC(=O)Nc1ccc(-c2cc3ccccc3o2)cc1	24	16	20*	7	33	2
CC(C)(C)C(c1nc2ccccc2[nH]1)n1c(-c2cc(Cl)cc(Cl)c2)nc2ccccc21 (stereo not given)	x	x	x	x	-25	-1
CC(OC(=O)c1cc(-c2cccnc2)nc2ccccc12)C(=O)Nc1ccc2ccccc2c1 (stereo not given)	20	-22	-3	-25	51*	9
Cc1cc(NS(=O)(=O)c2ccc(Nc3nc(-c4sc(C)nc4C)cs3)cc2)no1	x	x	0	x	x	x
COc1ccccc1N1CCN(CC(=O)Nc2ccccc2C(=O)NC(C)c2ccccc2)CC1 (stereo not given)	9	-18	x	-35	59*	32
CO[C@H]1CN(C)C(=O)c2ccc(NC(=O)C3CCC3)cc2OC[C@H](C)N(Cc2ccccn2)C[C@@H]1C	x	x	x	x	-28	1
CCC(=O)Nc1nc(-c2ccc3c(c2)CC(C)N3S(C)(=O)=O)cs1 (stereo not given)	55	-25	-5	-19	43	10
COc1cc(C(=O)NCC(c2ccco2)N2CCc3ccccc32)cc(OC)c1OC (stereo not given)	28	-24	x	-10	-28	2
COc1ccc(C(=O)/C=C/C(=O)N(CC(=O)NC2CCCCC2)Cc2ccccc2OC)c(O)c1	x	x	-6	x	0	8
O=C(CNc1cc([N+](=O)[O-])ccc1NCCO)Nc1cccc(S(=O)(=O)N2CCCCC2)c1	8	-5	x	-5	-6	2
CN(C)c1ccc(NC2=C(Cl)C(=O)c3ccccc3C2=O)cc1	92*	31	6	35*	66*	3
O=C(Cn1nnc(-c2ccccc2)n1)Nc1ccc2c(c1)OCO2	27	-9	-7	4	21	42*
Cc1nc([N+](=O)[O-])cn1-c1nc2ccccn2c1[N+](=O)[O-]	54*	-11	-3	-3	-4	2
CCNC(=O)C1(C)CCCN(C(=O)c2nc3ccccc3s2)C1 (stereo not given)	x	x	x	x	-11	2
CCOc1cccc(/C=C/c2ccc3cccc(O)c3n2)c1OC	9	28	8	48*	37	2
Cc1ccccc1OCC(O)Cn1c(=N)n(Cc2ccccc2)c2ccccc21 (stereo not given)	-6	29	35*	39*	2	33
COc1ccc([C@H]2N[C@]3(CCCN(Cc4ccc(C(F)(F)F)cc4)C3=O)[C@H]3C(=O)N(C)C(=O)[C@@H]23)cc1	x	x	x	x	-6	-1
CCCCn1nc(C(=O)Nc2ccc(-n3cnnn3)cc2)c2ccccc2c1=O	5	-16	x	-14	52*	24
Cc1ccc(OCCNS(=O)(=O)c2ccc(N3CCCC3=O)cc2)cc1C	35*	34	-3	9	-15	8
COC(=O)[C@]12C[C@H](CC(=O)NCCC(C)C)C(=O)N(Cc3ccccc3)C1=C[C@H](C(C)(C)C)O[C@@H]2C	x	x	x	x	-21	-2
SMILES	OX1R antag-1	OX1R antag-2	GPR7 antagonist	CHO parental Ca	TAAR1 antag	TAAR1 ag
O=c1[nH]c(-[n+]2ccccc2)c(/C=N/N=C(\[O-])c2ccccc2)s1	41*	-10	-8	-6	-50	4
O=C(Nc1ccccc1)Nc1cc([N+](=O)[O-])ccc1F	16	-1	5	-5	3	41*
O=C1NC[C@H](c2ccccc2)OC(=O)[C@H](Cc2ccc(F)cc2)CC/C=C/C[C@H]1CC(=O)N(CCO)Cc1ccccc1	39	5	x	-17	62*	41*
CN1C(=O)c2cccc3c(S(=O)(=O)Nc4ccccn4)ccc1c23	68*	-25	7	-14	-13	6
Cc1ccc(C(C)C)c2c1C(c1ccc3c(c1)OCO3)CC(=O)O2 (stereo not given)	7	15	x	-16	45	47*
COc1ccc(-c2cc(C)no2)cc1S(=O)(=O)N1CCOc2ccc(C)cc21	6	-2	-8	-8	-10	0
COc1ccc(CCNC(=O)c2ccccc2NC(=O)CN2CCN(c3ccccc3O)CC2)cc1	x	x	x	x	64*	14
COC(=O)C1=C(C)N(Cc2ccccc2C(F)(F)F)C(=NCc2ccc(C(F)(F)F)cc2)NC1CCc1ccccc1 (stereo not given)	x	x	x	x	-9	1
CCCCOCCCNC(=O)C[C@H]1C[C@@]2(C(=O)OC)C(=C[C@H](C3CCCC3)O[C@@H]2C)N(Cc2ccccc2)C1=O	x	x	x	x	-31	-2
CC[C@H](C)C(N)c1cn(C(CCCN=C(N)N)C(=O)N2CCNCC2)nn1 (stereo not given in full)	8	-14	x	-1	-5	8
Oc1ccc(Br)cc1CNc1cccc2cccnc12	16	-8	3	-1	-2	4
COc1ccc(S(=O)(=O)N2CCCOC2CNC(=O)C(=O)NCCc2ccco2)cc1C (stereo not given)	70*	9	-6	-3	-14	2
CCN1CCN(S(=O)(=O)c2cc(OCC(=O)NC3CCCCC3)c(C)cc2Cl)CC1	6	-19	10	-3	0	13
CCCCCc1c(-c2ccccc2OC)ncn1CCc1ccccc1OC	x	x	x	x	51*	36
Cc1cc(NC(=O)CSc2nnc(-c3ccc(O)cc3)o2)no1	22	-1	-14	13	-9	-1
N/C(Cc1ccc(Cl)cc1Cl)=N\OC(=O)c1ccc(Br)o1	7	-25	0	-2	16	3
COc1cc(/C=C(\C#N)c2nc3c(s2)CCCC3)ccc1O	14	94*	3	82*	x	x
C#Cc1ccc([C@H]2C=C(C(=O)Nc3ccccc3)O[C@@H](OCc3ccc(CO)cc3)C2)cc1	35	-25	x	-9	x	x
Cc1cc(C)nc(-n2nc(C)c(Br)c2Nc2ccc(Br)cc2)n1	11	-39	2	-24	-10	10
Cc1ccc(C)c(C(C)NC(=S)NCc2ccc(F)cc2)c1 (stereo not given)	31	41*	22	67*	-3	18
O=C(Nc1cccc2ccccc12)c1ccc(Br)o1	x	x	5	x	3	3
